What was measured:
[1] = molecular target: Tyrosine-protein kinase Lck (Homo sapiens) (UniProt P06239); assay: Inhibition of human recombinant LCK at 500 nM related to control ULK1
[2] = molecular target: Casein kinase II subunit alpha' (Homo sapiens) (UniProt P19784); assay: Inhibition of human recombinant CK2a2 at 500 nM related to control ULK1
[3] = molecular target: Serine/threonine-protein kinase 25 (Homo sapiens) (UniProt O00506); assay: Inhibition of human recombinant YSK1 at 500 nM related to control ULK1
Serine/threonine-protein kinase 25 (Homo sapiens), sequence (O00506 whole entry, looked up): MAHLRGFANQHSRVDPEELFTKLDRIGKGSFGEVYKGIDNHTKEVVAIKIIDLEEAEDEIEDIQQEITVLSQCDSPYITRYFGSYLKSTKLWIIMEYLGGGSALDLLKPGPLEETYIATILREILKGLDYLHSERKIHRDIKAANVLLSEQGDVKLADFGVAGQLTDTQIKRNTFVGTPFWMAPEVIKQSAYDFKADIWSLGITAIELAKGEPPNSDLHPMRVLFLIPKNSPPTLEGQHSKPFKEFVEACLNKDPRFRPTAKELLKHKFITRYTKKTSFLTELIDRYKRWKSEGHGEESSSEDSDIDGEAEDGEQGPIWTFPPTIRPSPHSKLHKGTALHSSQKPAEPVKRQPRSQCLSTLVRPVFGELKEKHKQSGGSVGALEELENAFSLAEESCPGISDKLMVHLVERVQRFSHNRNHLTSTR

[4] = molecular target: T1, Serine/threonine-protein kinase Nek2 (Homo sapiens) (UniProt P51955); assay: Inhibition of human recombinant NEK2 at 500 nM in presence of ATP by radiometric assay relative to control
T1 sequence (whole entry): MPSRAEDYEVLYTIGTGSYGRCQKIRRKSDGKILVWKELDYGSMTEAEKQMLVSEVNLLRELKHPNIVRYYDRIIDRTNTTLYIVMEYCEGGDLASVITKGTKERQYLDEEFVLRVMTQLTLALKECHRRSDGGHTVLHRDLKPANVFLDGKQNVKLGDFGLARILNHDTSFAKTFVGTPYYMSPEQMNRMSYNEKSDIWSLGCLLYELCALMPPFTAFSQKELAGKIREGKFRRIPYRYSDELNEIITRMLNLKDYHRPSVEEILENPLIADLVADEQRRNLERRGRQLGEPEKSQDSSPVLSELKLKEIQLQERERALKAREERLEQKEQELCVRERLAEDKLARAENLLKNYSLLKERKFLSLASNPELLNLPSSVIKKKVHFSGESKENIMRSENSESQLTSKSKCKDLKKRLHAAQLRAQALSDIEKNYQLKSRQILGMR

[5] = molecular target: Ribosomal protein S6 kinase alpha-6 (Homo sapiens) (UniProt Q9UK32); assay: Inhibition of human recombinant RSK4 at 500 nM related to control ULK1
Ribosomal protein S6 kinase alpha-6 (Homo sapiens), sequence (Q9UK32 whole entry, canonical isoform): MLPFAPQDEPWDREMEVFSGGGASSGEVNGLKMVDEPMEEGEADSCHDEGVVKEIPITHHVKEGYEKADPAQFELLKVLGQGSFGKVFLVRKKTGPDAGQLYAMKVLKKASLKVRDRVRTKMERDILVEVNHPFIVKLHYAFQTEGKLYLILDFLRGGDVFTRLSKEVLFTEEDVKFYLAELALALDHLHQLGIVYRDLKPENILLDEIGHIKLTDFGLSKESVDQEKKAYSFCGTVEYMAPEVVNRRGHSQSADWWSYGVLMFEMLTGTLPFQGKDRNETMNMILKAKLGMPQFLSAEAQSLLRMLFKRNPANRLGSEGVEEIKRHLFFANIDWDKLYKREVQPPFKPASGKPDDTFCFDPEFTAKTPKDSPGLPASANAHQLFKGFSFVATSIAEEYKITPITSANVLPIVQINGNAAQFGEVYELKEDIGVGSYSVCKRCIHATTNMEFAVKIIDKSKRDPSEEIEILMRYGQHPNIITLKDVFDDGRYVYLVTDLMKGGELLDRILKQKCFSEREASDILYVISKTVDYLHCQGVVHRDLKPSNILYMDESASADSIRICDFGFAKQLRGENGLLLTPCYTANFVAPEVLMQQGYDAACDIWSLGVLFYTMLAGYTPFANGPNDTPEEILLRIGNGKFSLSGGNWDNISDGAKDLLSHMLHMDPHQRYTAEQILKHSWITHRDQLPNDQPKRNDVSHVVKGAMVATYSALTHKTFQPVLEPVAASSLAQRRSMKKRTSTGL

[6] = molecular target: T2, Phosphorylase b kinase gamma catalytic chain, liver/testis isoform (Homo sapiens) (UniProt P15735); assay: Inhibition of human recombinant PHKg2 at 500 nM in presence of ATP by radiometric assay relative to control
T2 sequence (whole entry): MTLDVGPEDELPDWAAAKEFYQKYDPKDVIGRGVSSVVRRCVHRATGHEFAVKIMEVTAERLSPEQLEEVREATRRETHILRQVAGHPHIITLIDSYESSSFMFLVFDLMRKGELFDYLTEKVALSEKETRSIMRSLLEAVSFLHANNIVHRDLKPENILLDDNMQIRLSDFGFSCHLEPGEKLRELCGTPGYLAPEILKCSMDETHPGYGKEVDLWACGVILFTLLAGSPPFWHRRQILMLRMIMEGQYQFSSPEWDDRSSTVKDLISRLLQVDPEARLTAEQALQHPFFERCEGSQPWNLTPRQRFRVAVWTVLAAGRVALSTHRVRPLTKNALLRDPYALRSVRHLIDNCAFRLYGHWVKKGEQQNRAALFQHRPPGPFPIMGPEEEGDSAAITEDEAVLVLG

[7] = molecular target: T3, Serine/threonine-protein kinase BRSK1 (Homo sapiens) (UniProt Q8TDC3); assay: Inhibition of human recombinant BRSK1 at 500 nM related to control ULK1
T3 sequence (whole entry): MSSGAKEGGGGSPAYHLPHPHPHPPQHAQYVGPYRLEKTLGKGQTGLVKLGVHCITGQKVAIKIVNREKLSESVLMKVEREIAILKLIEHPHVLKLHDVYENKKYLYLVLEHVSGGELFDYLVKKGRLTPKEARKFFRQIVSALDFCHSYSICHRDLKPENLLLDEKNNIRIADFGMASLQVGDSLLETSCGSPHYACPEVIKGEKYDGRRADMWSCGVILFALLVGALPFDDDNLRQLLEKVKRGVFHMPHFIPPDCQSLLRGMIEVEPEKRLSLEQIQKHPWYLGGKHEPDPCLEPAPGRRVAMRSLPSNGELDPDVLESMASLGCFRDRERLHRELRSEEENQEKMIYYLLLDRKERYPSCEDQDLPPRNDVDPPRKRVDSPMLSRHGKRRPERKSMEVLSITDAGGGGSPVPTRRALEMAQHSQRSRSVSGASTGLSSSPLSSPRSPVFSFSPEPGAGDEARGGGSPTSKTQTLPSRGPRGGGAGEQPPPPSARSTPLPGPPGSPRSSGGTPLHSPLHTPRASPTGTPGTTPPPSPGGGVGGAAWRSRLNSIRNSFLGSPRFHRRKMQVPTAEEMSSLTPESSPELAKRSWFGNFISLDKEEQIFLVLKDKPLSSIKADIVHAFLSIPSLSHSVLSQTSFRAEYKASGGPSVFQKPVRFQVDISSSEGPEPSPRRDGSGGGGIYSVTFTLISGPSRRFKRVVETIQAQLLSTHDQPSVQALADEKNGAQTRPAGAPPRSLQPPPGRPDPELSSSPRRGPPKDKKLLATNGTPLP
Method in brief: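 Recombinant human kinase panel (327 kinases) run as radiometric activity assays, each kinase in duplicate at one compound concentration. Activity remaining expressed relative to vehicle control; percent inhibition taken as 100% minus % activity remaining.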

[8] = molecular target: Serine/threonine-protein kinase 32A (Homo sapiens) (UniProt Q8WU08); assay: Inhibition of human recombinant YANK1 at 15 nM related to control ULK1
Serine/threonine-protein kinase 32A (Homo sapiens), sequence (Q8WU08 whole entry): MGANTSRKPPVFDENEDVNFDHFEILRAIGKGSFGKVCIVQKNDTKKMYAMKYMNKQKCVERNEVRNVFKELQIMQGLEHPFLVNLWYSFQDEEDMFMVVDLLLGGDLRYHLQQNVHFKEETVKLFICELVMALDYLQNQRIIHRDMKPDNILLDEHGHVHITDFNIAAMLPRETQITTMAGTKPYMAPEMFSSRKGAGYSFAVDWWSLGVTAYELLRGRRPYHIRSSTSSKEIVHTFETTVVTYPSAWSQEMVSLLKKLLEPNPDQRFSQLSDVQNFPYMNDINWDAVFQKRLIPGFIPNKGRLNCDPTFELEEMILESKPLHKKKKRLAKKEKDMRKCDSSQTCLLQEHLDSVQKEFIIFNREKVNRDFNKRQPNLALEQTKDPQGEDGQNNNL

[9] = molecular target: Cyclin-dependent kinase 6 (Homo sapiens) (UniProt Q00534); assay: Inhibition of human recombinant CDK6 at 15 nM in presence of ATP by radiometric assay relative to control
Cyclin-dependent kinase 6 (Homo sapiens), sequence (Q00534 whole entry): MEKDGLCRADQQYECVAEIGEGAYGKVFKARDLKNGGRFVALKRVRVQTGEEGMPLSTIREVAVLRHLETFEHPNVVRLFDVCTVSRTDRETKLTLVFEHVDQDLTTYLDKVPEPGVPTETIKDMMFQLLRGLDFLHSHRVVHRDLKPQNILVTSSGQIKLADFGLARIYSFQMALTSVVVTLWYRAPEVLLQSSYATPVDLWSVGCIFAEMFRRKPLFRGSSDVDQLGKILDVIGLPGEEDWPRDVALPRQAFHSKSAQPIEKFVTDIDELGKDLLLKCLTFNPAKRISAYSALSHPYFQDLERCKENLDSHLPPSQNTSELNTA

[10] = molecular target: T4, Serine/threonine-protein kinase ULK3 (Homo sapiens) (UniProt Q6PHR2); assay: Inhibition of human recombinant ULK3 at 40 nM in presence of ATP by radiometric assay relative to control
T4 sequence (whole entry): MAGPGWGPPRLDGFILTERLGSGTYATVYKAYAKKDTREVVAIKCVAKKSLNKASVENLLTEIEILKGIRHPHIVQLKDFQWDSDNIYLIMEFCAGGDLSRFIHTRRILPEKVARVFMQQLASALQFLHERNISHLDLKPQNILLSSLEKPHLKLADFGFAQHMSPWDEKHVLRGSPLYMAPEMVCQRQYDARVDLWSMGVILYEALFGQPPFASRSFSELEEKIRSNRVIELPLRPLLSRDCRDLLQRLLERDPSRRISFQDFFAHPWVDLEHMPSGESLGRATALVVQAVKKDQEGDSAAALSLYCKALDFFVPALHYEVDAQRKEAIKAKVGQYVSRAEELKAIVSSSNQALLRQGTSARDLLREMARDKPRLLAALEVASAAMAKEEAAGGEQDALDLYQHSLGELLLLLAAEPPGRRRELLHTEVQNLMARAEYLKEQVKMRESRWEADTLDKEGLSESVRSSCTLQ

[11] = molecular target: Platelet-derived growth factor receptor beta (Homo sapiens) (UniProt P09619); assay: Inhibition of human recombinant PDGFRb at 40 nM in presence of ATP by radiometric assay relative to control
Platelet-derived growth factor receptor beta (Homo sapiens), sequence (P09619 whole entry): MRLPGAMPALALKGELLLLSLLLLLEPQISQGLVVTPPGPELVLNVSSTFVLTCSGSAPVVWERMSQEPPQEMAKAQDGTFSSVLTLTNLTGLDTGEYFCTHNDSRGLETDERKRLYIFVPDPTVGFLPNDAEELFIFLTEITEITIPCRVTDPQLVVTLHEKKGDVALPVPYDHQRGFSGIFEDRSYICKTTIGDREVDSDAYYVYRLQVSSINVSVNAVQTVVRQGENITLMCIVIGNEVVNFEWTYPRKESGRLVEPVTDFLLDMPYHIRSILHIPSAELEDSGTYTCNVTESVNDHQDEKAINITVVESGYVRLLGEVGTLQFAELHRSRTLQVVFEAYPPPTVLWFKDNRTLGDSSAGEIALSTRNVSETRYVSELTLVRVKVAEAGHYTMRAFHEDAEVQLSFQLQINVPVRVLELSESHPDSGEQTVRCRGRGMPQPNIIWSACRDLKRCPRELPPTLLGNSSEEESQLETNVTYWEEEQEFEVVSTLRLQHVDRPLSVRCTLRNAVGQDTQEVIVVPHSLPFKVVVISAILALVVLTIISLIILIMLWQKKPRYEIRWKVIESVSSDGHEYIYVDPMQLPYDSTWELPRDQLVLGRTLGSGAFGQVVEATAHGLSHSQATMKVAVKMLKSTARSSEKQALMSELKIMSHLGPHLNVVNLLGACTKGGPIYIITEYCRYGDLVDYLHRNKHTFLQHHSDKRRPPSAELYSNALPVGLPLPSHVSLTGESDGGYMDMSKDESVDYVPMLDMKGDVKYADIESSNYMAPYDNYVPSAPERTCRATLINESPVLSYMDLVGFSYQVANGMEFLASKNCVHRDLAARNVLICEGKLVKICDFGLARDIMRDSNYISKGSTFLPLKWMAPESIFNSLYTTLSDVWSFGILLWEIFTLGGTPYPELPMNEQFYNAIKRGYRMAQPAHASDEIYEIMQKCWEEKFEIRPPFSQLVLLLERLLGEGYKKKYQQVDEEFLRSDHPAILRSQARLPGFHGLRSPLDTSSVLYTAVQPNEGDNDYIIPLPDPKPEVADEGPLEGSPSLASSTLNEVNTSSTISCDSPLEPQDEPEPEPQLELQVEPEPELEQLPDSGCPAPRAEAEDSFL

Tyrosine-protein kinase Lck (Homo sapiens), sequence (P06239 2-509 limits assumed): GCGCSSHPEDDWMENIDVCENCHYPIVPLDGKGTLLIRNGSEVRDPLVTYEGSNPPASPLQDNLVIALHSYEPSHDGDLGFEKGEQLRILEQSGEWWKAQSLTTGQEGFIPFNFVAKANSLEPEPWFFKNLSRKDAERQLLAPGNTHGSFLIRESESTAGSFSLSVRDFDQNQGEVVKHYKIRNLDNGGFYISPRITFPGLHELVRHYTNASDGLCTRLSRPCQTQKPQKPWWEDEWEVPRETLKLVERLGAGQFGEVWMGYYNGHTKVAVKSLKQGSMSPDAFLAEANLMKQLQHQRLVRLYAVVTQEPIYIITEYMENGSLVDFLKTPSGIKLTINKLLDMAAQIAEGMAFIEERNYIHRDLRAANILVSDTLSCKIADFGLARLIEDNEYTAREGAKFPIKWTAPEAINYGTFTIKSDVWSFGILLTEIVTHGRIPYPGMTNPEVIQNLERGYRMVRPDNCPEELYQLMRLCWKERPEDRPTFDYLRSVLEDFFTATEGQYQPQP
Casein kinase II subunit alpha' (Homo sapiens), sequence (P19784 whole entry, looked up): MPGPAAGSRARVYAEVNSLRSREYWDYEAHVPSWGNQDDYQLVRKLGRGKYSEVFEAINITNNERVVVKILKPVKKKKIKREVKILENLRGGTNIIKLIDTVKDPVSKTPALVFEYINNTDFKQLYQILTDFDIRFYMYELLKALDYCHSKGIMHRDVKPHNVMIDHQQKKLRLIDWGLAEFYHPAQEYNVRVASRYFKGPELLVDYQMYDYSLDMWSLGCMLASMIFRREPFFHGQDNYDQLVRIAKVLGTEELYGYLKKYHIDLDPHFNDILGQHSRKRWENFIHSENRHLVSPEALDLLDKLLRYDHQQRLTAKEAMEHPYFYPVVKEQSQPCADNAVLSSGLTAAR

**Q.** What does the source list for `CNC(=O)c1ccccc1Oc1nc(Nc2cc(OC)c(OC)c(OC)c2)ncc1Br`?
**A.** fold change (FC) [1]: 0.18; fold change (FC) [2]: 0.07; fold change (FC) [3]: 0.16; inhibition [4]: 0%; fold change (FC) [5]: 0.45; inhibition [6]: 0%; fold change (FC) [7]: 0.03

**Q.** Which results are given for `CC(C)[C@H](NC(=O)c1cc(-c2cnn3cc(-c4ccc(OCCN5CCCCC5)cc4)cnc23)cs1)C(F)(F)F`?
**A.** fold change (FC) [8]: 0.02; inhibition [9]: 8%

**Q.** `O=C(N[C@@H](C1CC1)C(F)(F)F)c1cc(-c2cnn3cc(-c4ccc(F)cc4)cnc23)cs1` was tested. Which inhibition [10] did it give?
**A.** Its inhibition is 5%.

**Q.** And the inhibition [11]?
**A.** The inhibition was 5%.

Reference: ChEMBL document CHEMBL5653631, “A Potent and Selective ULK1 Inhibitor Suppresses Autophagy and Sensitizes Cancer Cells to Nutrient Stress” (iScience, 2018)
